Results as given in ChEMBL document CHEMBL5303300, “EUbOPEN Chemogenomics Library - Multiplex” (2023).
“And” between values parts separate entries of the source, which are not always exact repeats. Equal values may be shown once.

Tested on: U2OS
Test: Multiplex assay against U2OS
Type: toxicity, cell-based
Details: human, number of replicates 2
Summary of the method: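 Hoechst33342, BioTracker Green Microtubule Cytoskeleton Dye, MitoTracker Red and Annexin V Alexa Fluor 680 were added to live cells at seeding, and imaging on a CQ1 microscope at 37°C and 5% CO2 followed compound addition. Gating by CellPathfinder machine learning separated cells into Hoechst high-intensity objects or normal cells, then normal cells into healthy, pyknosed or fragmented nuclei, then pyknosed cells into mitotic or apoptotic. Per cents of healthy-nucleus cells are reported for the tubulin, mitochondrial-mass and membrane-permeability phenotypes.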

[1] = 12 h, 1 µM, compound concentration 1 uM
[2] = 12 h, 10 µM, compound concentration 10 uM
[3] = 24 h, 1 µM, compound concentration 1 uM
[4] = 24 h, 10 µM, compound concentration 10 uM
[5] = 48 h, 1 µM, compound concentration 1 uM
[6] = 48 h, 10 µM, compound concentration 10 uM

Cn1ncc(NC(=O)c2nc(-c3c(F)cccc3F)sc2N)c1N1CC[C@@H](N)[C@H](F)CC1
Population Apoptotic (%) [1]: 55% and 77% | Population Healthy Nuclei (%) [1]: 46% and 79% | Population Hoechst High Intensity Objects (%) [1]: 0% | Population Mitochondria Different-Phenotype (%) [1]: 0% | Population Normal (%) [1]: 100% | Population Pyknosed Nuclei (%) [1]: 19% | Population Tubulin-Different-Phenotype (%) [1]: 50% and 77% | Population Apoptotic (%) [2]: 73% and 69% | Population Healthy Nuclei (%) [2]: 22% and 53% | Population Hoechst High Intensity Objects (%) [2]: 0% | Population Mitochondria Different-Phenotype (%) [2]: 0% and 18% | Population Normal (%) [2]: 98% and 99% | Population Pyknosed Nuclei (%) [2]: 44% and 24% | Population Tubulin-Different-Phenotype (%) [2]: 38% and 39% | Population Apoptotic (%) [3]: 50% and 89% | Population Healthy Nuclei (%) [3]: 48% and 85% | Population Hoechst High Intensity Objects (%) [3]: 0% | Population Mitochondria Different-Phenotype (%) [3]: 8% | Population Normal (%) [3]: 100% and 99% | Population Pyknosed Nuclei (%) [3]: 16% and 7% | Population Tubulin-Different-Phenotype (%) [3]: 62% and 80% | Population Apoptotic (%) [4]: 90% and 86% | Population Mitochondria Different-Phenotype (%) [4]: 33% | Population Normal (%) [4]: 98% and 100% | Population Pyknosed Nuclei (%) [4]: 49% and 31% | Population Tubulin-Different-Phenotype (%) [4]: 33% and 56% | Total Cell Count [4]: 64 and 190 | Population Apoptotic (%) [5]: 84% and 66% | Population Healthy Nuclei (%) [5]: 90% and 65% | Population Hoechst High Intensity Objects (%) [5]: 0% | Population Mitochondria Different-Phenotype (%) [5]: 7% | Population Normal (%) [5]: 100% | Population Pyknosed Nuclei (%) [5]: 5% | Population Tubulin-Different-Phenotype (%) [5]: 84% and 49% | Population Apoptotic (%) [6]: 96% and 93% | Population Healthy Nuclei (%) [6]: 21% and 44% | Population Hoechst High Intensity Objects (%) [6]: 0% | Population Mitochondria Different-Phenotype (%) [6]: 25% and 19% | Population Normal (%) [6]: 100% | Population Pyknosed Nuclei (%) [6]: 53% and 36% | Population Tubulin-Different-Phenotype (%) [6]: 41% and 57%

COc1ncc(-c2cc(-c3ncc(CN4C[C@@H](C)O[C@@H](C)C4)o3)c3cn[nH]c3c2)cc1NS(C)(=O)=O
Population Apoptotic (%) [1]: 66% and 57% | Population Fragmented Nuclei (%) [1]: 3% and 13% | Population Healthy Nuclei (%) [1]: 85% and 69% | Population Hoechst High Intensity Objects (%) [1]: 0% | Population Membrane Permeable-Phenotype (%) [1]: 1% and 0% | Population Mitochondria Different-Phenotype (%) [1]: 0% | Population Mitotic Cells (%) [1]: 33% and 42% | Population Normal (%) [1]: 99% and 100% | Population Pyknosed Nuclei (%) [1]: 11% and 16% | Population Tubulin-Different-Phenotype (%) [1]: 84% and 43% | Population Apoptotic (%) [2]: 50% and 64% | Population Healthy Nuclei (%) [2]: 68% and 77% | Population Hoechst High Intensity Objects (%) [2]: 0% | Population Membrane Permeable-Phenotype (%) [2]: 12% and 10% | Population Mitochondria Different-Phenotype (%) [2]: 0% and 5% | Population Mitotic Cells (%) [2]: 50% and 35% | Population Normal (%) [2]: 100% and 99% | Population Pyknosed Nuclei (%) [2]: 10% and 18% | Population Tubulin-Different-Phenotype (%) [2]: 48% and 45% | Population Apoptotic (%) [3]: 65% and 87% | Population Fragmented Nuclei (%) [3]: 1% and 9% | Population Healthy Nuclei (%) [3]: 87% and 75% | Population Hoechst High Intensity Objects (%) [3]: 0% | Population Membrane Permeable-Phenotype (%) [3]: 1% and 0% | Population Mitochondria Different-Phenotype (%) [3]: 0% | Population Mitotic Cells (%) [3]: 34% and 12% | Population Normal (%) [3]: 99% and 100% | Population Pyknosed Nuclei (%) [3]: 10% and 15% | Population Tubulin-Different-Phenotype (%) [3]: 82% and 47% | Population Apoptotic (%) [4]: 64% and 74% | Population Healthy Nuclei (%) [4]: 49% and 69% | Population Hoechst High Intensity Objects (%) [4]: 0% | Population Membrane Permeable-Phenotype (%) [4]: 0% and 8% | Population Mitochondria Different-Phenotype (%) [4]: 7% and 9% | Population Mitotic Cells (%) [4]: 35% and 25% | Population Normal (%) [4]: 100% | Population Pyknosed Nuclei (%) [4]: 26% and 23% | Population Tubulin-Different-Phenotype (%) [4]: 76% and 49% | Population Apoptotic (%) [5]: 65% and 69% | Population Fragmented Nuclei (%) [5]: 2% and 7% | Population Healthy Nuclei (%) [5]: 87% and 72% | Population Hoechst High Intensity Objects (%) [5]: 0% | Population Membrane Permeable-Phenotype (%) [5]: 1% and 0% | Population Mitochondria Different-Phenotype (%) [5]: 0% | Population Mitotic Cells (%) [5]: 34% and 30% | Population Normal (%) [5]: 99% and 100% | Population Pyknosed Nuclei (%) [5]: 10% and 19% | Population Tubulin-Different-Phenotype (%) [5]: 81% and 43% | Population Apoptotic (%) [6]: 76% and 81% | Population Healthy Nuclei (%) [6]: 55% and 62% | Population Hoechst High Intensity Objects (%) [6]: 0% | Population Membrane Permeable-Phenotype (%) [6]: 7% and 8% | Population Mitochondria Different-Phenotype (%) [6]: 10% and 12% | Population Mitotic Cells (%) [6]: 23% and 18% | Population Normal (%) [6]: 100% | Population Pyknosed Nuclei (%) [6]: 25% and 30% | Population Tubulin-Different-Phenotype (%) [6]: 63% and 50%

CNC(=O)c1c(F)cccc1Nc1nc(Nc2cc3c(cc2OC)CCN3C(=O)CN(C)C)nc2[nH]ccc12
Population Apoptotic (%) [1]: 57% and 62% | Population Healthy Nuclei (%) [1]: 60% and 80% | Population Hoechst High Intensity Objects (%) [1]: 0% | Population Membrane Permeable-Phenotype (%) [1]: 0% and 7% | Population Mitochondria Different-Phenotype (%) [1]: 0% and 8% | Population Mitotic Cells (%) [1]: 42% and 37% | Population Normal (%) [1]: 100% | Population Pyknosed Nuclei (%) [1]: 13% and 15% | Population Tubulin-Different-Phenotype (%) [1]: 80% and 46% | Population Apoptotic (%) [2]: 46% and 60% | Population Healthy Nuclei (%) [2]: 33% and 35% | Population Hoechst High Intensity Objects (%) [2]: 0% and 2% | Population Mitotic Cells (%) [2]: 53% and 39% | Population Normal (%) [2]: 100% and 97% | Population Tubulin-Different-Phenotype (%) [2]: 57% and 75% | Total Cell Count [2]: 815 and 281 | Population Apoptotic (%) [3]: 46% and 59% | Population Healthy Nuclei (%) [3]: 55% and 80% | Population Hoechst High Intensity Objects (%) [3]: 0% | Population Membrane Permeable-Phenotype (%) [3]: 0% and 3% | Population Mitochondria Different-Phenotype (%) [3]: 0% and 7% | Population Mitotic Cells (%) [3]: 53% and 40% | Population Normal (%) [3]: 100% | Population Pyknosed Nuclei (%) [3]: 25% and 15% | Population Tubulin-Different-Phenotype (%) [3]: 87% and 50% | Population Apoptotic (%) [4]: 72% and 83% | Population Healthy Nuclei (%) [4]: 32% and 23% | Population Hoechst High Intensity Objects (%) [4]: 0% and 1% | Population Mitotic Cells (%) [4]: 27% and 16% | Population Normal (%) [4]: 100% and 98% | Population Tubulin-Different-Phenotype (%) [4]: 62% and 78% | Population Apoptotic (%) [5]: 72% and 78% | Population Healthy Nuclei (%) [5]: 61% and 82% | Population Hoechst High Intensity Objects (%) [5]: 1% and 0% | Population Membrane Permeable-Phenotype (%) [5]: 2% and 4% | Population Mitochondria Different-Phenotype (%) [5]: 2% and 5% | Population Mitotic Cells (%) [5]: 27% and 22% | Population Normal (%) [5]: 98% and 100% | Population Pyknosed Nuclei (%) [5]: 23% and 14% | Population Tubulin-Different-Phenotype (%) [5]: 91% and 62% | Population Apoptotic (%) [6]: 95% and 94% | Population Hoechst High Intensity Objects (%) [6]: 0% and 1% | Population Mitotic Cells (%) [6]: 4% and 5% | Population Normal (%) [6]: 100% and 98% | Population Tubulin-Different-Phenotype (%) [6]: 64% and 80%

CCN1CCN(Cc2ccc(C(=O)Nc3ccc(C)c(Oc4ccc5c(c4)CC(=O)N5)c3)cc2C(F)(F)F)CC1.Cl.Cl
Population Apoptotic (%) [1]: 50% | Population Healthy Nuclei (%) [1]: 82% and 64% | Population Hoechst High Intensity Objects (%) [1]: 0% and 3% | Population Membrane Permeable-Phenotype (%) [1]: 0% | Population Mitochondria Different-Phenotype (%) [1]: 4% and 0% | Population Mitotic Cells (%) [1]: 50% | Population Normal (%) [1]: 100% and 96% | Population Pyknosed Nuclei (%) [1]: 12% and 19% | Population Tubulin-Different-Phenotype (%) [1]: 60% and 40% | Population Apoptotic (%) [2]: 42% and 45% | Population Fragmented Nuclei (%) [2]: 15% and 8% | Population Healthy Nuclei (%) [2]: 57% and 69% | Population Hoechst High Intensity Objects (%) [2]: 1% and 0% | Population Membrane Permeable-Phenotype (%) [2]: 33% and 14% | Population Mitochondria Different-Phenotype (%) [2]: 46% | Population Mitotic Cells (%) [2]: 57% and 54% | Population Normal (%) [2]: 98% and 100% | Population Pyknosed Nuclei (%) [2]: 26% and 22% | Population Tubulin-Different-Phenotype (%) [2]: 83% and 81% | Population Apoptotic (%) [3]: 66% and 63% | Population Fragmented Nuclei (%) [3]: 5% and 2% | Population Healthy Nuclei (%) [3]: 71% and 81% | Population Hoechst High Intensity Objects (%) [3]: 2% and 0% | Population Membrane Permeable-Phenotype (%) [3]: 0% | Population Mitochondria Different-Phenotype (%) [3]: 7% and 3% | Population Mitotic Cells (%) [3]: 33% and 36% | Population Normal (%) [3]: 97% and 100% | Population Pyknosed Nuclei (%) [3]: 23% and 15% | Population Tubulin-Different-Phenotype (%) [3]: 51% and 64% | Population Apoptotic (%) [4]: 65% and 64% | Population Fragmented Nuclei (%) [4]: 12% and 8% | Population Healthy Nuclei (%) [4]: 54% and 64% | Population Hoechst High Intensity Objects (%) [4]: 0% | Population Membrane Permeable-Phenotype (%) [4]: 29% and 26% | Population Mitochondria Different-Phenotype (%) [4]: 76% and 74% | Population Mitotic Cells (%) [4]: 35% | Population Normal (%) [4]: 100% | Population Pyknosed Nuclei (%) [4]: 32% and 27% | Population Tubulin-Different-Phenotype (%) [4]: 61% and 86% | Population Apoptotic (%) [5]: 78% and 66% | Population Fragmented Nuclei (%) [5]: 4% and 1% | Population Healthy Nuclei (%) [5]: 72% and 85% | Population Hoechst High Intensity Objects (%) [5]: 1% and 0% | Population Membrane Permeable-Phenotype (%) [5]: 4% and 1% | Population Mitochondria Different-Phenotype (%) [5]: 2% and 1% | Population Mitotic Cells (%) [5]: 21% and 33% | Population Normal (%) [5]: 98% and 99% | Population Pyknosed Nuclei (%) [5]: 22% and 13% | Population Tubulin-Different-Phenotype (%) [5]: 59% and 70% | Population Apoptotic (%) [6]: 83% and 80% | Population Fragmented Nuclei (%) [6]: 9% and 10% | Population Healthy Nuclei (%) [6]: 29% and 49% | Population Hoechst High Intensity Objects (%) [6]: 1% and 0% | Population Membrane Permeable-Phenotype (%) [6]: 66% and 31% | Population Mitochondria Different-Phenotype (%) [6]: 60% and 81% | Population Mitotic Cells (%) [6]: 16% and 19% | Population Normal (%) [6]: 98% and 99% | Population Pyknosed Nuclei (%) [6]: 60% and 40% | Population Tubulin-Different-Phenotype (%) [6]: 80% and 81%
